# From ChEMBL document CHEMBL1122061, “Use of a potential rabbit model for structure--behavioral activity studies of cannabinoids” (1982)
# Legend:
# Format in all cases: functional
# Oryctolagus cuniculus [1] = experiment: Number of rabbits convulsed at 0.5 mg/kg, iv out of 1 rabbit tested
# Method in brief: (§1)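 Adult tetrahydrocannabinol-seizure susceptible (THC-SS) rabbits, 2–4 kg, dosed intravenously with cannabinoid in 10% polysorbate 80/90% physiological saline. Presence or absence of behavioral convulsion was recorded within 20 min. Animals were reused for several compounds or doses, with at least 7 days between trials and treatments given in random order. Every rabbit also received 0.05 mg/kg Δ9-THC at least once. Aim was four rabbits per dose.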
# Oryctolagus cuniculus [2] = experiment: Number of rabbits convulsed at 2 mg/kg, iv out of 2 rabbits tested; method in brief: as §1
# Oryctolagus cuniculus [3] = experiment: Number of rabbits convulsed at 1 mg/kg, iv out of 4 rabbits tested; method in brief: as §1
# Oryctolagus cuniculus [4] = experiment: Number of rabbits convulsed at 4 mg/kg, iv out of 1 rabbit tested; method in brief: as §1
# Oryctolagus cuniculus [5] = experiment: Number of rabbits convulsed at 0.05 mg/kg, iv out of 4 rabbits tested; method in brief: as §1
# Oryctolagus cuniculus [6] = experiment: Number of rabbits convulsed at 0.25 mg/kg, iv out of 1 rabbits tested; method in brief: as §1
# Oryctolagus cuniculus [7] = experiment: Number of rabbits convulsed at 0.01 mg/kg, iv out of 4 rabbits tested; method in brief: as §1
# Oryctolagus cuniculus [8] = experiment: Number of rabbits convulsed at 0.5 mg/kg, iv out of 1 rabbits tested; method in brief: as §1
# Oryctolagus cuniculus [9] = experiment: Number of rabbits convulsed at 1 mg/kg, iv out of 1 rabbits tested; method in brief: as §1
# Oryctolagus cuniculus [10] = experiment: Number of rabbits convulsed at 0.5 mg/kg, iv out of 4 rabbits tested; method in brief: as §1
# Oryctolagus cuniculus [11] = experiment: Number of rabbits convulsed at 0.9 mg/kg, iv out of 3 rabbits tested; method in brief: as §1
# Oryctolagus cuniculus [12] = experiment: Number of rabbits convulsed at 20 mg/kg, iv out of 3 rabbits tested; method in brief: as §1
# Oryctolagus cuniculus [13] = experiment: Number of rabbits convulsed at 0.005 mg/kg, iv out of 4 rabbits tested; method in brief: as §1
# Oryctolagus cuniculus [14] = experiment: Number of rabbits convulsed at 0.1 mg/kg, iv out of 4 rabbits tested; method in brief: as §1
# Oryctolagus cuniculus [15] = experiment: Number of rabbits convulsed at 0.5 mg/kg, iv out of 3 rabbits tested; method in brief: as §1
# Oryctolagus cuniculus [16] = experiment: Number of rabbits convulsed at 0.1 mg/kg, iv out of 2 rabbits tested; method in brief: as §1
# Oryctolagus cuniculus [17] = experiment: Number of rabbits convulsed at 0.9 mg/kg, iv out of 4 rabbits tested; method in brief: as §1
# Oryctolagus cuniculus [18] = experiment: Number of rabbits convulsed at 20 mg/kg, iv out of 2 rabbits tested; method in brief: as §1
# Oryctolagus cuniculus [19] = experiment: Number of rabbits convulsed at 0.9 mg/kg, iv out of 1 rabbits tested; method in brief: as §1
# Oryctolagus cuniculus [20] = experiment: Number of rabbits convulsed at 0.1 mg/kg, iv out of 1 rabbits tested; method in brief: as §1
# Oryctolagus cuniculus [21] = experiment: Number of rabbits convulsed at 5 mg/kg, iv out of 1 rabbit tested; method in brief: as §1
# Oryctolagus cuniculus [22] = experiment: Number of rabbits convulsed at 10 mg/kg, iv out of 1 rabbit tested; method in brief: as §1
# Oryctolagus cuniculus [23] = experiment: Number of rabbits convulsed at 1 mg/kg, iv out of 3 rabbits tested; method in brief: as §1
# Oryctolagus cuniculus [24] = experiment: Number of rabbits convulsed at 0.05 mg/kg, iv out of 3 rabbits tested; method in brief: as §1
# Oryctolagus cuniculus [25] = experiment: Number of rabbits convulsed at 5 mg/kg, iv out of 1 rabbits tested; method in brief: as §1
# Oryctolagus cuniculus [26] = experiment: Number of rabbits convulsed at 10 mg/kg, iv out of 1 rabbits tested; method in brief: as §1
# Oryctolagus cuniculus [27] = experiment: Number of rabbits convulsed at 0.25 mg/kg, iv out of 5 rabbits tested; method in brief: as §1
# Oryctolagus cuniculus [28] = experiment: Number of rabbits convulsed at 5 mg/kg, iv out of 4 rabbits tested; method in brief: as §1
# Oryctolagus cuniculus [29] = experiment: Number of rabbits convulsed at 20 mg/kg, iv out of 1 rabbits tested; method in brief: as §1
# Oryctolagus cuniculus [30] = experiment: Number of rabbits convulsed at 0.5 mg/kg, iv out of 7 rabbits tested; method in brief: as §1
# Oryctolagus cuniculus [31] = experiment: Number of rabbits convulsed at 0.05 mg/kg, iv out of 2 rabbits tested; method in brief: as §1
# Oryctolagus cuniculus [32] = experiment: Number of rabbits convulsed at 15 mg/kg, iv out of 1 rabbit tested; method in brief: as §1
# Oryctolagus cuniculus [33] = experiment: Number of rabbits convulsed at 8 mg/kg, iv out of 2 rabbits tested; method in brief: as §1
# Oryctolagus cuniculus [34] = experiment: Number of rabbits convulsed at 20 mg/kg, iv out of 4 rabbits tested; method in brief: as §1
# Oryctolagus cuniculus [35] = experiment: Number of rabbits convulsed at 8 mg/kg, iv out of 1 rabbit tested; method in brief: as §1
# Oryctolagus cuniculus [36] = experiment: Number of rabbits convulsed at 15 mg/kg, iv out of 7 rabbits tested; method in brief: as §1
# Oryctolagus cuniculus [37] = experiment: Number of rabbits convulsed at 20 mg/kg, iv out of 6 rabbits tested; method in brief: as §1
# Oryctolagus cuniculus [38] = experiment: Number of rabbits convulsed at 15 mg/kg, iv out of 10 rabbits tested; method in brief: as §1
# Oryctolagus cuniculus [39] = experiment: Number of rabbits convulsed at 10 mg/kg, iv out of 6 rabbits tested; method in brief: as §1
# Oryctolagus cuniculus [40] = experiment: Number of rabbits convulsed at 0.5 mg/kg, iv out of 20 rabbits tested; method in brief: as §1
# Oryctolagus cuniculus [41] = experiment: Number of rabbits convulsed at 0.05 mg/kg, iv out of 14 rabbits tested; method in brief: as §1
# Oryctolagus cuniculus [42] = experiment: Number of rabbits convulsed at 0.1 mg/kg, iv out of 10 rabbits tested; method in brief: as §1
# Oryctolagus cuniculus [43] = experiment: Number of rabbits convulsed at 0.9 mg/kg, iv out of 9 rabbits tested; method in brief: as §1
compound,measurement,setting,value
CCCCCc1cc(O)c2c(c1)OC(C)(C)c1ccc(CO)cc1-2,No. of rabbits convulsed,Oryctolagus cuniculus [1],0
same,No. of rabbits convulsed,Oryctolagus cuniculus [2],2
same,No. of rabbits convulsed,Oryctolagus cuniculus [3],1
same,No. of rabbits convulsed,Oryctolagus cuniculus [4],1
CCCCCc1cc(O)c2c(c1)OC(C)(C)[C@@H]1CC=C(CO)CC21 (some centres not stated),No. of rabbits convulsed,Oryctolagus cuniculus [5],4
same,No. of rabbits convulsed,Oryctolagus cuniculus [6],1
same,No. of rabbits convulsed,Oryctolagus cuniculus [7],2
same,No. of rabbits convulsed,Oryctolagus cuniculus [8],1
same,No. of rabbits convulsed,Oryctolagus cuniculus [9],1
CCCCCc1cc(O)c2c(c1)OC(C)(C)[C@@H]1C[C@H](O)C(C)=CC21 (some centres not stated),No. of rabbits convulsed,Oryctolagus cuniculus [5],4
same,No. of rabbits convulsed,Oryctolagus cuniculus [7],2
CCCCCc1cc(O)c2c(c1)OC(C)(C)[C@@H]1CC=C(C=O)CC21 (some centres not stated),No. of rabbits convulsed,Oryctolagus cuniculus [10],4
same,No. of rabbits convulsed,Oryctolagus cuniculus [5],4
same,No. of rabbits convulsed,Oryctolagus cuniculus [7],0
CCCCCc1cc(O)c2c(c1)OC(C)(C)C1=C2CCCC1,No. of rabbits convulsed,Oryctolagus cuniculus [11],0
same,No. of rabbits convulsed,Oryctolagus cuniculus [12],1
CCCCCCC(C)(C)c1cc(O)c2c(c1)OC(C)(C)[C@@H]1CCC(=O)CC21 (some centres not stated),No. of rabbits convulsed,Oryctolagus cuniculus [13],3
same,No. of rabbits convulsed,Oryctolagus cuniculus [7],4
same,No. of rabbits convulsed,Oryctolagus cuniculus [14],4
CCCCCc1cc(O)c2c(c1)OC(C)(C)C1=C2CC(C)CC1 (configuration not stated),No. of rabbits convulsed,Oryctolagus cuniculus [15],2
same,No. of rabbits convulsed,Oryctolagus cuniculus [16],0
same,No. of rabbits convulsed,Oryctolagus cuniculus [17],4
CCCCCc1cc(O)c2c(c1)OC(C)(C)[C@@H]1C[C@@H](O)C(C)=CC21 (some centres not stated),No. of rabbits convulsed,Oryctolagus cuniculus [18],0
same,No. of rabbits convulsed,Oryctolagus cuniculus [19],0
same,No. of rabbits convulsed,Oryctolagus cuniculus [20],0
CCCCCc1cc(O)c2c(c1)OC(C)(C)[C@@H]1CC=C(C(=O)O)CC21 (some centres not stated),No. of rabbits convulsed,Oryctolagus cuniculus [18],2
same,No. of rabbits convulsed,Oryctolagus cuniculus [21],0
same,No. of rabbits convulsed,Oryctolagus cuniculus [22],0
same,No. of rabbits convulsed,Oryctolagus cuniculus [23],0
CCCCCC(C)C(C)c1cc(O)c2c(c1)OC(C)(C)[C@@H]1CC=C(C)CC21 (some centres not stated),No. of rabbits convulsed,Oryctolagus cuniculus [24],3
same,No. of rabbits convulsed,Oryctolagus cuniculus [7],3
CCCCCc1cc(O)c2c(c1)OC(C)(C)[C@@H]1CCC(C)CC21 (some centres not stated),No. of rabbits convulsed,Oryctolagus cuniculus [5],2
same,No. of rabbits convulsed,Oryctolagus cuniculus [25],1
same,No. of rabbits convulsed,Oryctolagus cuniculus [20],1
same,No. of rabbits convulsed,Oryctolagus cuniculus [23],3
same,No. of rabbits convulsed,Oryctolagus cuniculus [8],1
CCCCC(O)c1cc(O)c2c(c1)OC(C)(C)c1ccc(C)cc1-2 (configuration not stated),No. of rabbits convulsed,Oryctolagus cuniculus [26],0
same,No. of rabbits convulsed,Oryctolagus cuniculus [25],0
CC1=CC2c3c(O)cc(CCCCCO)cc3OC(C)(C)[C@@H]2CC1 (some centres not stated),No. of rabbits convulsed,Oryctolagus cuniculus [5],2
same,No. of rabbits convulsed,Oryctolagus cuniculus [14],4
CCCCCc1cc(O)c2c(c1)OC(C)(C)[C@@H]1CCC(CO)=CC21 (some centres not stated),No. of rabbits convulsed,Oryctolagus cuniculus [5],4
same,No. of rabbits convulsed,Oryctolagus cuniculus [27],5
same,No. of rabbits convulsed,Oryctolagus cuniculus [7],3
same,No. of rabbits convulsed,Oryctolagus cuniculus [14],4
"CCCCCc1cc(O)c2c(c1)OC(C)(C)[C@@H]1CC=C(C)CC21 (single isomer, unassigned; (+))",No. of rabbits convulsed,Oryctolagus cuniculus [28],2
same,No. of rabbits convulsed,Oryctolagus cuniculus [29],1
"CCCCCc1cc(O)c2c(c1)OC(C)(C)[C@@H]1CC=C(C)CC21 (single isomer, unassigned; (-))",No. of rabbits convulsed,Oryctolagus cuniculus [5],2
same,No. of rabbits convulsed,Oryctolagus cuniculus [30],7
same,No. of rabbits convulsed,Oryctolagus cuniculus [14],4
"CC(=O)Oc1cc(OC(C)CCCc2ccccc2)cc2c1[C@@H]1C[C@H](O)CC[C@H]1[C@H](C)N2 (single isomer, unassigned; (-)) [NANTRADOL]",No. of rabbits convulsed,Oryctolagus cuniculus [31],2
same,No. of rabbits convulsed,Oryctolagus cuniculus [5],3
CCCCCc1cc(O)c2c(c1)OC(C)(CCC=C(C)C)C=C2 (configuration not stated) [CANNABICHROMENE],No. of rabbits convulsed,Oryctolagus cuniculus [32],0
same,No. of rabbits convulsed,Oryctolagus cuniculus [33],0
same,No. of rabbits convulsed,Oryctolagus cuniculus [34],1
CCCCCc1cc(O)c2c(c1)OC1(C)CCC3C1C2C3(C)C (configuration not stated) [CANNABICYCLOL],No. of rabbits convulsed,Oryctolagus cuniculus [18],0
same,No. of rabbits convulsed,Oryctolagus cuniculus [35],0
C=C(C)[C@@H]1CCC(C)=C[C@H]1c1c(O)cc(CCCCC)cc1O [CANNABIDIOL],No. of rabbits convulsed,Oryctolagus cuniculus [36],0
same,No. of rabbits convulsed,Oryctolagus cuniculus [37],0
CCCCCc1cc(O)c2c(c1)OC(C)(C)c1ccc(C)cc1-2 [CANNABINOL],No. of rabbits convulsed,Oryctolagus cuniculus [38],10
same,No. of rabbits convulsed,Oryctolagus cuniculus [39],4
CCCCCc1cc(O)c2c(c1)OC(C)(C)[C@@H]1CCC(C)=C[C@@H]21 [DRONABINOL],No. of rabbits convulsed,Oryctolagus cuniculus [40],20
same,No. of rabbits convulsed,Oryctolagus cuniculus [26],1
same,No. of rabbits convulsed,Oryctolagus cuniculus [41],14
same,No. of rabbits convulsed,Oryctolagus cuniculus [42],10
same,No. of rabbits convulsed,Oryctolagus cuniculus [7],0
same,No. of rabbits convulsed,Oryctolagus cuniculus [43],9
CCCCCc1cc(O)cc(O)c1 [WHILE OLIVETOL],No. of rabbits convulsed,Oryctolagus cuniculus [34],0
